Compounds with a hit are over-represented: about 2.3% of the library has one in this group of screens.
TRPC6 inhibitor: mouse TRPC6 channel inhibition; Q61143; HEK293-TRPC6, membrane potential dye, ACh-evoked depolarization; hits give low values; B-score at 10 µM; 310,000 tested, 1.1% active;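 active means B-score under library mean minus 3 SD, initial fluorescence not abnormally high, positive integrated signal ratio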;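 further: B-score derived from integrated fluorescence ratio over the kinetic read; more negative B-score means stronger inhibition of depolarization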
TRPC6 act: activators of mouse TRPC6 channel; B-score at 10 µM; AID 2550; Q61143; 310,000 tested, 0.13% active; HEK293-TRPC6 membrane potential dye fluorescence; hits give high values;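 active means B-score of the integrated fluorescence ratio above library mean plus 3 SD, and starting fluorescence ratio within library mean plus 5 SD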;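 further: higher score means more depolarization so channel activation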
TRPC4 inh: blocks the mouse TRPC4 cation channel | HEK293 TRPC4beta/mu-opioid, DAMGO-evoked Fluo4 calcium flux; hits give low values | B-score at 10 µM | 300,000 tested, 0.39% active;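 active means B-score over 3 SD under the library average, no early fluorescence shift, positive overall ratio signal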
Target sequence (Q9QUQ5 whole entry, looked up): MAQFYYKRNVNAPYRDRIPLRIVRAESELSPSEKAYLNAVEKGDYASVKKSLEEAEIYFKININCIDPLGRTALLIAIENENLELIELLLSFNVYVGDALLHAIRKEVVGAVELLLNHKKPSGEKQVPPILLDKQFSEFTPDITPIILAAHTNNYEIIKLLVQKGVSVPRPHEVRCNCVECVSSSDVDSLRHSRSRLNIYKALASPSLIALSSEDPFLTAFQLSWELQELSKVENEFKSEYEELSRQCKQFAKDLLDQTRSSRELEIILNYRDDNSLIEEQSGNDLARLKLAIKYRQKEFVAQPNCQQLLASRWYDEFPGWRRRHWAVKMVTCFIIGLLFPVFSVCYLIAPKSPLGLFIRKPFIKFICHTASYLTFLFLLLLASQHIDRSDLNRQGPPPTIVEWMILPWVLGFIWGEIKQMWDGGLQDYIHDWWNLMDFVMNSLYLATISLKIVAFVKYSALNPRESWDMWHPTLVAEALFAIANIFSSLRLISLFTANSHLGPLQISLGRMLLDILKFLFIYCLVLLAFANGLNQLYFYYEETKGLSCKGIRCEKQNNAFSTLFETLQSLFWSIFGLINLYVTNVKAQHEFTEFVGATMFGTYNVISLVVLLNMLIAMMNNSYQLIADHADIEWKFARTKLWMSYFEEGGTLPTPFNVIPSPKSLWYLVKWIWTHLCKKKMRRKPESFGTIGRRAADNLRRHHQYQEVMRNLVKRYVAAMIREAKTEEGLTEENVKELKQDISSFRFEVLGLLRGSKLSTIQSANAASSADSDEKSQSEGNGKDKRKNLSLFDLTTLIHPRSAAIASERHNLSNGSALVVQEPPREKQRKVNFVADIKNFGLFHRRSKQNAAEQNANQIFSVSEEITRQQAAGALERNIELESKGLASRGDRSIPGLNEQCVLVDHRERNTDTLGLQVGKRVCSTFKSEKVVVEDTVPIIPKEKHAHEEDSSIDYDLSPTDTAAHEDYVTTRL
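Material: HEK293 cells with stable TRPC4beta plus mu-opioid receptor expression / Probe or stimulus: DAMGO in two steps, submaximal then maximal / Compound: single concentration per test compound / Technique: kinetic Fluo4 fluorescence imaging of calcium influx / Read-out: per-well B score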
TRPC4 potent: allosterically enhances the mouse TRPC4 cation channel | Q9QUQ5 | HEK293 TRPC4beta/mu-opioid, DAMGO EC20, Fluo-4 Ca2+ flux; hits give high values | B-score at 10 µM | 310,000 tested, 0.42% active;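 active means B-score of calcium response area above 5 SD of library B-scores, with initial fluorescence ratio within 5 SD of library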;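 further: B-score of integrated fluorescence ratio over time as area under calcium response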
TRPC4 agonist: opens the mouse TRPC4 cation channel. HEK293 TRPC4beta/mu-opioid, Fluo4 calcium fluorescence; hits give high values. B-score at 10 µM. 310,000 tested, 0.49% active. AID 2237;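 active means B-score above 5 SD of library B-scores, and initial fluorescence ratio not above library mean plus 5 SD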;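 further: positive B-score marks a calcium rise read as TRPC4 activation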
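System – HEK293 cells stably co-expressing mouse TRPC4beta and mu-opioid receptor · Signal – Fluo4 calcium-sensitive dye fluorescence, kinetic, 1 Hz baseline · Benchmarks – buffer (low) and maximal DAMGO (high) · Read-out – B score of integrated fluorescence ratio per well · Incubation – dye loading 45 min room temperature, 110 s kinetic read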
TRPC4 spec 2: second check of whether TRPC6 inhibitors also affect mouse TRPC4 | shares compounds with TRPC6 inhibitor | HEK293 TRPC4/MOR, membrane potential dye fluorescence; channel activated by saturating DAMGO dose | inhibition, % at 10 µM | 920 tested, 42% active;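 active means compounds whose fluorescence signal differed from control wells by over 3 SD, either direction, in both duplicate plates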
TRPC4 spec: mouse TRPC4 off-target activity of TRPC6 inhibitors; shares compounds with TRPC6 inhibitor; HEK293 TRPC4/mu-opioid, membrane potential fluorescence; activity change, negative = inhibition, % at 10 µM; 920 tested, 61% active; AID 2777;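 active means rise or fall in signal beyond 3 SD of buffer-only wells in both replicate plates, either sign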;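 further: integrated kinetic ratio of fluorescence range over baseline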
HEK293 MPD ctr 2-1: second check of TRPC6 inhibitor effects in parental HEK293 cells. parental HEK293 membrane potential dye fluorescence; maximal acetylcholine challenge after compound addition. shares compounds with TRPC6 inhibitor. signal change vs control, % at 10 µM. 920 tested, 31% active;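 active means membrane potential signal moving either way by over 3 SD of the maximum-effect control, in both duplicate plates, meaning non-specific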
HEK293 MPD ctr-1: parental HEK293 nonspecific activity of TRPC6 inhibitors | shares compounds with TRPC6 inhibitor | parental HEK293 membrane potential dye fluorescence | membrane potential signal change, % at 10 µM | 920 tested, 60% active | AID 2780;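 active means membrane potential signal shifting up or down by more than 3 SD of buffer-only wells, on both duplicate plates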
HEK293 MPD ctr-2: counter-screen for TRPC6 modulators: effect in parental HEK293 cells. membrane potential signal change, % at 10 µM. shares compounds with TRPC6 inhibitor. membrane potential dye fluorescence. 2,400 tested, 51% active;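 active means membrane potential signal moves up or down beyond 5 SD from buffer-only wells, on both duplicate plates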
HEK293 MPD ctr 2-2: parental HEK293 nonspecific activity of TRPC6 modulators, second screen | inhibition, % at 10 µM | AID 488926 | 2,400 tested, 14% active | shares compounds with TRPC6 inhibitor | membrane potential dye fluorescence; after compound, maximal acetylcholine stimulation;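 active means membrane potential signal drops by more than 5 SD from the mean control signal, in both duplicate plates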;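 further: plate controls were acetylcholine ECmax control wells for no effect and buffer only wells for full effect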
TRPC4 ctr mod: selectivity of TRPC6 modulators against mouse TRPC4; 2,400 tested, 69% active; percent change from control (negative = decrease, positive = increase), % at 10 µM; shares compounds with TRPC6 inhibitor; AID 488927; HEK293 TRPC4/mu-opioid, membrane potential fluorescence;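 active means membrane potential signal moved up or down beyond 5 SD of buffer control wells, in both duplicate plates, actives on both sides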;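 further: plate controls were assay buffer wells for no effect and DAMGO maximal-effect wells for full effect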
TRPC4/MOR inh 2: second check of whether TRPC6 modulators also affect mouse TRPC4; shares compounds with TRPC6 inhibitor; HEK293 TRPC4/mu-opioid, membrane potential dye fluorescence; stimulated with maximal-effect DAMGO; inhibition, % at 10 µM; 2,400 tested, 55% active; AID 488928;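 active means drop in membrane potential signal beyond 5 SD of the control wells in both duplicate plates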;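 further: TRPC4 counter screen for TRPC6 hits run under conditions tuned for TRPC6 not TRPC4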
TRPC6 inh conf: confirmation of mouse TRPC6 inhibitors; shares compounds with TRPC6 inhibitor; HEK293-TRPC6, membrane potential dye, ACh-evoked depolarization; inhibition, % at 10 µM; 3,300 tested, 43% active; AID 488960;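 active means fluorescence ratio falls more than 5 SD below the full-stimulation control mean, in both duplicate runs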;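 further: integrated fluorescence ratio of peak minus minimum over baseline after agonist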
TRPC6 act confirm: mouse TRPC6 activator confirmation; shares compounds with TRPC6 inhibitor; HEK293-TRPC6 membrane potential dye fluorescence, FDSS; activation, % at 10 µM; 2,800 tested, 11% active;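 active means ratio signal rise beyond 5 SD above unstimulated control wells' mean, seen in both duplicate runs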;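 further: plate controls were buffer EC0 wells for no effect and acetylcholine ECmax response for full effect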
* hit, by the source's call; i = inactive; . = no result given.

SMILES	TRPC6 inhibitor	TRPC6 act	TRPC4 inh	TRPC4 potent	TRPC4 agonist	HEK293 MPD ctr-2	HEK293 MPD ctr 2-2	TRPC4 ctr mod	TRPC4/MOR inh 2	TRPC6 inh conf	TRPC6 act confirm	others
Nc1ccc(O)c2c1C(=O)c1ccccc1C2=O	-8.18*	i	i	i	i	-85.0%*	i	-39.5%*	66.5%*	41.5%*	i
O=C(c1cccc(Cl)c1)N1CCN(C2CCCCCC2)CC1	-5.68*	i	i	i	i	171.0%*	i	35.5%*	i	66.0%*	.
NC(=O)c1ncc(C(F)(F)F)cc1Oc1cccnc1	i	i	i	i	i	.	.	.	.	.	.
O=S(=O)(c1ccc(Cl)c(NC(=S)N/N=C/c2ccc(O)cc2)c1)N1CCOCC1	-9.14*	i	i	i	i	i	i	i	i	i	i
CCc1ccc(/C=C2/SC(=S)N(CCC(=O)NCCCN3CCOCC3)C2=O)cc1	-5.76*	i	i	i	i	i	i	i	45.0%*	39.0%*	i
Cc1nnc(C)c2c(C)n(C(C)c3ccccc3)c(C)c12 (configuration not stated)	i	i	i	i	i	.	.	.	.	.	.
CN1CCN(NC(=O)c2cccc(S(=O)(=O)N3CCCCCC3)c2)CC1	i	i	i	i	i	.	.	.	.	.	.
O=C(Nc1ccccc1-c1ccccc1)NC1CC2CCCC(C1)N2CCc1ccccc1 (configuration not stated)	-6.99*	i	i	i	i	.	.	.	.	64.9%*	i	TRPC4 spec 2=46.0%*;TRPC4 spec=i;HEK293 MPD ctr 2-1=i;HEK293 MPD ctr-1=-0.2%*
CCOC(=O)c1cn(CC2CC2)c2cc(F)c(F)cc2c1=O	-5.42*	i	i	i	i	-276.5%*	i	-48.5%*	59.0%*	53.0%*	i
C/C(N)=C(/C#N)C(=O)COC(=O)C(NS(=O)(=O)c1ccc(Cl)cc1)C(C)O (configuration not stated)	-5.43*	i	i	i	i	i	i	i	i	i	i
Cn1cccc1/C=C(/C#N)c1ccc(F)cc1	i	i	i	i	i	.	.	.	.	.	.
COc1ccccc1CN(C)C(=O)C(NC(=O)Cc1cccc2ccccc12)C(C)C (configuration not stated)	i	i	i	i	i	.	.	.	.	.	.
Cc1ccc2[nH]c(C)c(/C=C/c3cc[n+](C)cc3)c2c1	i	i	i	i	i	.	.	.	.	.	.
Oc1ccc(N=Nc2ccc3c(c2)OCCO3)c(O)c1	i	i	i	i	i	.	.	.	.	.	.
CC(C)(C)OC(=O)NCCCC1=CC2=CC(=O)C(C)(OC(=O)C3CCCC3)C(=O)C2=CO1 (configuration not stated)	i	i	i	i	i	.	.	.	.	.	.
CN=C1c2cc3c(Br)c(OC)ccc3n2CCN1C	-8.33*	i	i	i	i	.	.	.	.	i	i	TRPC4 spec 2=i;TRPC4 spec=-14.0%*;HEK293 MPD ctr 2-1=10.5%*;HEK293 MPD ctr-1=-279.5%*
Fc1ccc(C(CCNCc2ccccn2)c2ccc(Cl)cc2)cc1 (configuration not stated)	-5.19*	i	i	i	i	188.5%*	i	31.0%*	74.0%*	i	.
Cc1ccccc1NS(=O)(=O)c1cccc2nsnc12	i	i	i	i	i	.	.	.	.	.	.
COC(=O)c1cc(C)sc1NC(=O)CN1CCN(C(=O)C2CCCO2)CC1 (configuration not stated)	i	i	i	i	i	.	.	.	.	.	.
O=c1[nH]c(SCc2ccccc2Cl)nc2c1CCC2	i	i	i	i	i	.	.	.	.	.	.
Fc1ccc([C@@H]2CCNC[C@H]2COc2ccc3c(c2)OCO3)cc1	-5.34*	i	i	i	142*	i	64.5%*	39.0%*	95.0%*	71.5%*	i	TRPC4 spec 2=13.5%*;TRPC4 spec=47.3%*;HEK293 MPD ctr 2-1=i;HEK293 MPD ctr-1=0.5%*
Cc1ccnc(SCC(=O)N2CCN(C(c3ccccc3)c3ccccc3)CC2)n1	-11.4*	18.4*	i	i	i	117.5%*	i	20.0%*	i	61.5%*	141.5%*
CCOC(=O)c1ccc(NC(=O)NCc2ccncc2)cc1	-5.54*	i	i	i	i	i	i	i	i	i	.
Cc1nn(C(C)C(=O)N2CCN(c3ccccn3)CC2)c(=O)c2cc3occc3n12 (configuration not stated)	i	i	i	i	i	.	.	.	.	.	.
O=C(COc1cccc(Cl)c1)NNC(=S)Nc1ccccc1	i	i	i	i	i	.	.	.	.	.	.
CCN(C1CCS(=O)(=O)C1)S(=O)(=O)c1ccc2ccccc2c1 (configuration not stated)	i	i	i	i	i	.	.	.	.	.	.
COc1ccc(C2=NN(c3ccccc3)C(=O)/C2=C\c2ccc(O)c(OC)c2)cc1	-6.84*	i	i	i	i	.	.	.	.	i	i	TRPC4 spec 2=i;TRPC4 spec=i;HEK293 MPD ctr 2-1=i;HEK293 MPD ctr-1=i
CSCCC(NC(=O)c1cccc(C)c1)C(=O)Nc1sccc1C(N)=O (configuration not stated)	i	i	i	i	i	.	.	.	.	.	.
Cc1ccccc1NC(=S)NCc1cccn1C	i	i	i	i	i	.	.	.	.	.	.
N#C/C(=C\c1ccc(N2CCOCC2)o1)C(=O)NC1CCCCC1	i	i	i	i	i	.	.	.	.	.	.

Screening data as filed in PubChem BioAssay.
